# Pemphigus Ab inh: inhibitors of pemphigus antibody binding to human desmoglein-3. DSG3-coupled beads, scFv-anti-DSG3-GFP binding, flow cytometry; stronger effect = lower value. AID 588358. hit rate 0.48% among 310,000. P32926. binding (percent of control), % at 10 µM;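 active = binding more than 3 SD below its plate's average and above zero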
# MCL1-BIM inh: inhibitors of human MCL1 binding to BIM-BH3 peptide. GST-MCL1 / FITC-Bim-BH3 fluorescence polarization. AID 2057. Q07820. hit rate 0.68% among 320,000. inhibition, % at 10.9 µM;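 active = inhibition above the mean inhibition of all tested compounds plus 3 SD, set per campaign, cut at about 40% in these data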;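 note: 0% = DMSO wells and 100% = unlabeled Bim-BH3 peptide control; higher means more loss of mP so more displacement of Bim peptide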
# Target sequence (Q07820 whole entry, looked up): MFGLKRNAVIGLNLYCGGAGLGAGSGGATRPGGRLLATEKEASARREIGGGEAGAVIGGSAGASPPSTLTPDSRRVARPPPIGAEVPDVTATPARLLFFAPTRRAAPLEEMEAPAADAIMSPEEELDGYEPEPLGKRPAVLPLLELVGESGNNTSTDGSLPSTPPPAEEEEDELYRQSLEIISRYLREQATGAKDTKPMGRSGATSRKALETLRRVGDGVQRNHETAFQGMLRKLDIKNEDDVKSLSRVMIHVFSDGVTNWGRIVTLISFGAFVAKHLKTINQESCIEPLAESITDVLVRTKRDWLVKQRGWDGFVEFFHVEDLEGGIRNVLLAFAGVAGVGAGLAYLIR
# Mcl1-Bid inh: disrupts binding of human Mcl-1 to Bid peptide. inhibition, % at 21.7 µM. hit rate 0.97% among 220,000. TR-FRET Mcl-1/Bid-Dy647 peptide binding, 1536-well. AID 1021;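 active = compounds that cut the binding signal by more than half at the single screening dose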;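 note: His-tagged Mcl-1 with europium anti-His antibody binding Bid BH3 peptide; 0% = Mcl-1 plus peptide wells and 100% = peptide-only wells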
# T cell modulator: T cell immune modulators affecting CD8 T cell-vesicle binding; 2C CD8+ T cell-vesicle binding, flow cytometry; stronger effect = lower value; response (vesicle binding), % at 7 µM; hit rate 0.068% among 330,000;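 active = response, share of CD8 T cells binding vesicles, and their 90th percentile fluorescence all below set limits, cut at about 80% in these data, passing the limit was not always enough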;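 note: values below 100% mean blocked vesicle binding to the CD8+ T cells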
#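 Read-out – percent CD8+ FL2 mean versus row control · System – murine 2C transgenic CD8+ T lymphocytes · Times – 1.5 h cell–vesicle binding at 37 °C, then 20 min icy labelling · Control set – naked vesicles low, QL9 vesicles with vehicle high · Detection – cytometric PE anti-B7-1 and Alexa647 anti-CD8 signals after 1% paraformaldehyde fixation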
# Mcl1 Noxa PPI: Mcl-1/Noxa interaction inhibition; Q07820; TR-FRET Mcl-1/Noxa peptide binding, 2 h; inhibition, % at 21.7 µM; hit rate 1.5% among 220,000; AID 1022;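 active = compounds that cut the protein-peptide binding signal by more than 50% relative to plate controls in a single-dose test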;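 note: His-tagged Mcl-1 with rhodamine Noxa BH3 peptide and terbium anti-His antibody; 0% = Mcl-1 plus Noxa peptide wells and 100% = peptide-only wells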
# Bim-Mcl-1: human Bim-Mcl-1 interaction inhibition | Q07820 | AID 1009 | hit rate 0.1% among 190,000 | inhibition, % at 10 µM | Bead-based flow cytometry, Bim peptide-Mcl-1 binding; in the data active = inhibition above about 40%;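 note: 0% = no compound tracer wells and 100% = peptide blocker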
# Numbers without * were called inactive; i = inactive; . = no result shown. Compounds with a hit are over-represented: about 2.3% of the library has one in this group of screens.
SMILES,Pemphigus Ab inh,MCL1-BIM inh,Mcl1-Bid inh,T cell modulator,Mcl1 Noxa PPI,Bim-Mcl-1
O=C(O)CC12CC3CC(C1)CC(n1ncc(N4CCC5(CC4)OCCO5)c(Cl)c1=O)(C3)C2,94,2,-10,226,6,.
COc1ccc2nc(NC(=O)Nc3cccc4ccccc34)sc2c1,99,-3,-33,295,75*,0
CCC(=O)Oc1ccc2c(=O)c(-c3ccc4ccccc4n3)c(CC)oc2c1C,98,1,-20,257,82*,-6
COc1ccc(OC)c(NC(=O)NCCc2cccc(Cl)c2)c1,75*,-2,-1,221,23,-7
COc1cc(Cl)c(C)cc1NCC(=O)Nc1cccc(S(=O)(=O)N2CCCC2)c1,109,1,.,335,.,.
COc1ccc2nc(C)cc(SCC(=O)NNC(=O)COc3cccc4ccccc34)c2c1,97,-12,52*,401,1,-1
O=C(COn1nnc2ccc(Cl)cc21)Nc1ccc(F)cc1,106,-6,-4,186,-2,-3
S=C(NNc1ccnc2cc(Cl)ccc12)Nc1ccccc1Cl,93,-1,-35,191,62*,-3
COC(=O)c1ccc(NS(=O)(=O)c2ccc3c(c2)oc(=O)n3C)cc1,92*,6,-11,346,19,0
O=C(CCn1c(=O)c2cccn2c2cccnc21)N1CCN(c2cccc(Cl)c2)CC1,104,7,.,538,.,.
O=C(O)CN1C(=O)C(=O)N(Cc2ccccc2F)C1=O,87,8,.,222,.,.
Cc1ccc(S(=O)(=O)N2C[C@H]3n4c(=O)ccc(=O)n4C[C@H](OC(=O)Nc4c(C)noc4C)[C@@]3(O)C2)cc1,92*,.,.,.,.,.
CC(=O)c1ccc(S(=O)(=O)Nc2ccc(-c3ccc4nnc(C)n4n3)cc2)cc1,83,26,-3,226,55*,2
O=C(O)C1=CCC=CC1C(=O)O (centres undefined),101,.,.,.,.,.
Cc1ccsc1C(=O)NNC(=O)COc1ccccc1Cl,-0.8*,2,.,394,.,.
COc1cc(OC)nc(Oc2ccccc2C(=O)Oc2cccc(C)c2)n1,99,-4,53*,244,-7,-7
O=C(NNC(=O)c1sc2ccccc2c1Cl)Nc1ccc(Cl)cc1,101,2,5,181,22,-1
Clc1ccc(SCCOCCN2CCCCCC2)cc1,111,3,.,266,.,.
O=C(Nc1ccc(Oc2ccc3c(c2)C(=O)N(c2ccc(O)cc2)C3=O)cc1)c1cccs1,118,-2,66*,259,-62,-2
CN(C)C(=O)c1cn(N(C)c2ncc(C(F)(F)F)cc2Cl)c(=O)c2ccccc12,103,4,61*,212,31,-3
CC1C2(C)OC(=N)C(C#N)(C(C)O2)C1(C#N)C#N (centres undefined),107,48*,-51,232,19,.
O=C1NC(=Nc2ccc(O)cc2)S/C1=C/c1ccco1,96,14,-4,176,47,0
O=C1N=c2ccc(Br)cc2=C1c1sc(=S)n(NS(=O)(=O)c2ccccc2)c1O,79,38,52*,394,83*,-1
COc1ccc(N2CCC(CNC(=O)Nc3ccccc3)C2)cc1 (centres undefined),104,24,-44,322,82*,-5
COc1cccc(-c2nc(CS(=O)(=O)CC(=O)Nc3cc(OC)ccc3OC)c(C)o2)c1,.,1,.,538,.,.
SMILES,Pemphigus Ab inh,MCL1-BIM inh,Mcl1-Bid inh,T cell modulator,Mcl1 Noxa PPI,Bim-Mcl-1
CCOc1ccc2nc(SCC(=O)N3c4ccccc4Sc4ccccc43)c(C#N)cc2c1,.,1,-120,410,-196,42*
O=C(COC(=O)c1ccc(Br)o1)Nc1ncc([N+](=O)[O-])s1,100,35,.,387,.,.
CCCc1cc(=O)[nH]c(SCC(=O)N2CCN(S(=O)(=O)c3ccc4ccccc4c3)CC2)n1,-2.3*,7,8,183,-10,-4
O=C1c2ccccc2/C(=C\C#Cc2ccccn2)N1c1ccccc1,107,.,.,.,.,.
O=c1oc(-c2ccccc2)nc2sc3c(c12)CCC3,87,29,-25,92,60*,0
O=C(Nc1ccnn1C1CCN(C(=O)c2cccnc2)CC1)c1cccc(F)c1,105,.,.,.,.,.
CCN(CC)CCCNC(=S)N(Cc1cccs1)Cc1cc2cc3c(cc2[nH]c1=O)OCCO3,103,5,-30,191,59*,39
CN(C)S(=O)(=O)c1ccc(NC(=O)CN2C(=O)NC3(CCCC3)C2=O)cc1,.,-7,.,338,.,.
O=C(COc1ncnc2sccc12)Nc1ccc2c(c1)OCCO2,.,-10,-54,510,12,-2
CCCCNC(=O)CSc1nnc(-c2cccc(S(=O)(=O)N3CCOCC3)c2)o1,.,1,.,347,.,.
NC(=O)C(CCc1nc2ccccc2[nH]1)NS(=O)(=O)c1ccccc1 (centres undefined),97,.,.,.,.,.
COc1ccc(C=C(c2nc3ccccc3s2)c2nc3ccccc3s2)cc1O,134,-5,-65,152,-8,0
COc1ccc2nc(S(=O)Cc3ncc(C)c(OC)c3C)[nH]c2c1 (centres undefined),108,20,11,268,84*,-1
Cc1ccc(CNC(=O)c2cc3c(=O)n4ccccc4nc3n(Cc3ccco3)c2=N)cc1,67,-3,.,369,.,.
CC(OC(=O)C1CCN(S(=O)(=O)c2ccc3c(c2)OCCO3)CC1)C(=O)NC1(C#N)CCCCC1 (centres undefined),101,.,.,.,.,.
CCOC(=O)CSc1nnc(-c2ccc(Cl)cc2Cl)o1,.,3,-26,170,9,3
CCOc1ccccc1C(=O)NC1CC2CCCC(C1)N2Cc1nnnn1Cc1ccco1 (centres undefined),.,-11,-25,208,4,-2
CCN1C[C@@H]2[C@@H]3C(=O)N(C)C(=O)[C@@H]3[C@](Cc3ccccc3)(C(=O)OC)N2C1=NC1CCCCC1,106,.,.,.,.,.
C=CCn1c(SCc2ccc(C#N)cc2)nnc1-c1cccc(OC)c1,98,-21,95*,269,5,-3
COc1ccc(C(=O)N=c2c(C#N)cc3c(=O)n4cccc(C)c4nc3n2Cc2ccco2)cc1,.,.,20,.,77*,-3
COc1ccc(OC)c2cc3ccccc3cc12,90,.,.,.,.,.
CCN(CC(=O)Nc1ccccc1OC)C(=O)CCOc1ccc(C(C)(C)C)cc1,99,6,.,197,.,.
CCCCCCCN1CCN=C1N(C)C,103,-1,.,276,.,.
COc1ccccc1-c1nc(SCC(=O)N(C)c2ccccc2)c2c(=O)n(C)c(=O)n(C)c2n1,92,2,57*,160,35,0
O=C(NCCCO)Nc1ccc2nc(-c3ccco3)c(-c3ccco3)nc2c1,.,158*,55*,380,101*,31

# Compound activity from PubChem.
